Measured values as given in PMC6702080 (Nature chemical biology, 2019).
Like-named read-outs stand apart in the source and are kept apart here. Each block holds one molecule with its values, some of them ahead of it.

How the values were obtained:
[1] = cited from earlier work
[2] = molecular target: PCBP1–BolA2 complex (Homo sapiens, UniProt Q15365+Q9H3K6); assay: Co-immunoprecipitation of PCBP1 with BolA2-Flag from HEK293 cell lysates; conditions: 1 mM DTT as alternative reducing agent instead of 5 mM GSH in IP buffer
Chain of PCBP1–BolA2 complex (Q15365 whole entry): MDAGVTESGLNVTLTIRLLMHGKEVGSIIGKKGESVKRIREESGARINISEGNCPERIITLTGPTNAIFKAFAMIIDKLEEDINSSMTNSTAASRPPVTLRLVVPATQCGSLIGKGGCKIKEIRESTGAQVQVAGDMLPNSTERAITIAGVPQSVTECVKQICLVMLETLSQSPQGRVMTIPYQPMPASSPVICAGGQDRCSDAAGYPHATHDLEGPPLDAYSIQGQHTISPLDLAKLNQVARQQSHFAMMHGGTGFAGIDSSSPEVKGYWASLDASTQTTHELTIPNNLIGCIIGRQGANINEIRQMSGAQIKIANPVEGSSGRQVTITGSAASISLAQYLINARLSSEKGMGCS
Chain of PCBP1–BolA2 complex (Q9H3K6 whole entry): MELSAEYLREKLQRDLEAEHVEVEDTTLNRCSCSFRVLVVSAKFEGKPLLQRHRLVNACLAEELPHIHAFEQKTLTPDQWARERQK

[3] = molecular target: BolA2–KH3 complex (Homo sapiens, UniProt Q15365); assay: biochemical
Chain of BolA2–KH3 complex (Q15365 279-356): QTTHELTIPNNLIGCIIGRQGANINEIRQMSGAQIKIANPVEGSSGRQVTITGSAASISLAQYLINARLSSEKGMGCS
Chain of BolA2–KH3 complex (Q9H3K6 whole entry partner, the tested form may be a part): as the sequence (Q9H3K6 whole entry) above

[4] = molecular target: T1, PCBP1 KH3 domain (Homo sapiens, UniProt Q15365); conditions: 100 μM 35S-GSH
T1 sequence (Q15365 279-356 limits assumed): as the sequence (Q15365 279-356) above

[5] = molecular target: T2, PCBP1 KH3 domain (WT) (Homo sapiens, UniProt Q15365); conditions: wild-type KH3, 100 μM 35S-GSH, +/- 100 μM FeSO4
Target sequence in this assay (Q15365 287-356 limits assumed): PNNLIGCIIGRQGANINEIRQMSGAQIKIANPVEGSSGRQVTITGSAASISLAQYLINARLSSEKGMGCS

[6] = molecular target: T1, PCBP1 KH3 domain; assay: biochemical; conditions: 200 nM labeled KH3
[7] = molecular target: T1, PCBP1 KH3 domain; conditions: 10 μM Fe(II) versus no iron
[8] = molecular target: T2, PCBP1 KH3 domain (WT); assay: Fe; type: binding; conditions: for Kd: read-out: KD of Fe(II) for wild-type KH3
Target sequence in this assay (Q15365 279-356 limits assumed): as the sequence (Q15365 279-356) above

[9] = molecular target: PCBP1 KH3 domain C293S variant; assay: Fe; type: binding, human; conditions: read-out: KD of Fe(II) for C293S KH3
How it was run: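 Fe(II) binding followed as the fall in apo-indicator absorbance (366 nm, shifting toward 325 nm on metal binding). KD from competition; means ± SD, n = 4 independent experiments.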

SMILES: [Mn+2] [manganese]
fold lower affinity for GSH than Fe(II) [1]: > 100 fold

stabilization of PCBP1–BolA2 complexes [2]: did not result in stabilization
SMILES: O[C@@H](CS)[C@@H](O)CS (racemic) [dithiothreitol]

SMILES: N[C@@H](CCC(=O)N[C@@H](CS)C(=O)NCC(=O)O)C(=O)O [GSH, glutathione]
Kd [3]: 86 ± 25 µM | GSH binding of wild-type KH3 relative to control IPs [4]: 5 fold | increase of GSH binding in the presence of Fe(II) [5]: 2 fold | Kd ([6]; KD of GSH for KH3, buffer containing 10 μM Fe(II) (FeSO4)): 80 ± 10 µM | Kd ([6]; apparent KD of GSH for KH3, buffers without iron): 390 ± 50 µM | fold higher affinity of GSH for KH3 with iron [7]: ~5 fold

fold increase of affinity of KH3 for Fe(II) by GSH ([8]; 5 mM GSH versus no GSH): ~ 5 fold | Kd ([8]; 0 mM GSH (absence of glutathione)): 4.2 ± 0.7 µM | Kd ([8]; 5 mM GSH): 0.8 ± 0.1 µM | Kd ([9]; 0 mM GSH): 16.4 ± 2.7 µM | Kd ([9]; 5 mM GSH): 9.4 ± 1.3 µM
SMILES: O=S(=O)([O-])[O-].[Fe+2] [Fe(II), FeSO4]
